Converted amounts (≈) assume the structure as drawn.
Columns and labels:
Format in all cases: functional
Bacillus cereus [1] = test: Antimicrobial activity against Bacillus cereus MTCC 8372 after 24 hrs by microdilution method; details: MTCC 8372, 24 h
Summary of the method: (§1)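 The minimal inhibitory concentration was determined by dilution, alongside minimal bactericidal concentration for bacterial strains and minimal fungicidal concentration for fungal strains. Tests were run in six replicates, and the value is the mean of at least three determinations.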

Fusarium verticillioides [2] = test: Antimicrobial activity against Fusarium moniliforme MTCC 156 at 50 ug/ml after 48 hrs by disc diffusion method; details: MTCC 156, 48 h, read-out: DIZ
Summary of the method: (§2)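 Agar diffusion read-out is the diameter of the inhibition zone in mm. Each test was run in six replicates and reported as mean ± standard deviation, taken from at least three determinations.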

Klebsiella pneumoniae [3] = test: Antimicrobial activity against Klebsiella pneumoniae MTCC 3384 at 100 ug/ml after 24 hrs by disc diffusion method; details: MTCC 3384, 24 h, read-out: DIZ; summary of the method: as §2
Staphylococcus aureus [4] = test: Antimicrobial activity against Staphylococcus aureus MTCC 96 at 100 ug/ml after 24 hrs by disc diffusion method; details: MTCC 96, 24 h, read-out: DIZ; summary of the method: as §2
Bacillus cereus [5] = test: Antimicrobial activity against Bacillus cereus MTCC 8372 at 50 ug/ml after 24 hrs by disc diffusion method; details: MTCC 8372, 24 h, read-out: DIZ; summary of the method: as §2
Klebsiella pneumoniae [6] = test: Antimicrobial activity against Klebsiella pneumoniae MTCC 3384 at 50 ug/ml after 24 hrs by disc diffusion method; details: MTCC 3384, 24 h, read-out: DIZ; summary of the method: as §2
Aspergillus niger [7] = test: Antimicrobial activity against Aspergillus niger MTCC 281 after 48 hrs by microdilution method; details: MTCC 281, 48 h; summary of the method: as §1
Fusarium oxysporum [8] = test: Antimicrobial activity against Fusarium oxysporum MTCC 284 at 100 ug/ml after 48 hrs by disc diffusion method; details: MTCC 284, 48 h, read-out: DIZ; summary of the method: as §2
Aspergillus flavus [9] = test: Antimicrobial activity against Aspergillus flavus MTCC 873 at 50 ug/ml after 48 hrs by disc diffusion method; details: MTCC 873, 48 h, read-out: DIZ; summary of the method: as §2
Aspergillus flavus [10] = test: Antimicrobial activity against Aspergillus flavus MTCC 873 at 100 ug/ml after 48 hrs by disc diffusion method; details: MTCC 873, 48 h, read-out: DIZ; summary of the method: as §2
Escherichia coli [11] = test: Antimicrobial activity against Escherichia coli MTCC 724 at 50 ug/ml after 24 hrs by disc diffusion method; details: MTCC 724, 24 h, read-out: DIZ; summary of the method: as §2
Aspergillus flavus [12] = test: Antimicrobial activity against Aspergillus flavus MTCC 873 after 48 hrs by microdilution method; details: MTCC 873, 48 h; summary of the method: as §1
Bacillus cereus [13] = test: Antimicrobial activity against Bacillus cereus MTCC 8372 at 100 ug/ml after 24 hrs by disc diffusion method; details: MTCC 8372, 24 h, read-out: DIZ; summary of the method: as §2
Klebsiella pneumoniae [14] = test: Antimicrobial activity against Klebsiella pneumoniae MTCC 3384 after 24 hrs by microdilution method; details: MTCC 3384, 24 h; summary of the method: as §1
Staphylococcus aureus [15] = test: Antimicrobial activity against Staphylococcus aureus MTCC 96 after 24 hrs by microdilution method; details: MTCC 96, 24 h; summary of the method: as §1
Fusarium oxysporum [16] = test: Antimicrobial activity against Fusarium oxysporum MTCC 284 after 48 hrs by microdilution method; details: MTCC 284, 48 h; summary of the method: as §1
Aspergillus niger [17] = test: Antimicrobial activity against Aspergillus niger MTCC 281 at 50 ug/ml after 48 hrs by disc diffusion method; details: MTCC 281, 48 h, read-out: DIZ; summary of the method: as §2
Fusarium verticillioides [18] = test: Antimicrobial activity against Fusarium moniliforme MTCC 156 after 48 hrs by microdilution method; details: MTCC 156, 48 h; summary of the method: as §1
Fusarium verticillioides [19] = test: Antimicrobial activity against Fusarium moniliforme MTCC 156 at 100 ug/ml after 48 hrs by disc diffusion method; details: MTCC 156, 48 h, read-out: DIZ; summary of the method: as §2
Fusarium oxysporum [20] = test: Antimicrobial activity against Fusarium oxysporum MTCC 284 at 50 ug/ml after 48 hrs by disc diffusion method; details: MTCC 284, 48 h, read-out: DIZ; summary of the method: as §2
Escherichia coli [21] = test: Antimicrobial activity against Escherichia coli MTCC 724 at 100 ug/ml after 24 hrs by disc diffusion method; details: MTCC 724, 24 h, read-out: DIZ; summary of the method: as §2
Staphylococcus aureus [22] = test: Antimicrobial activity against Staphylococcus aureus MTCC 96 at 50 ug/ml after 24 hrs by disc diffusion method; details: MTCC 96, 24 h, read-out: DIZ; summary of the method: as §2
Aspergillus niger [23] = test: Antimicrobial activity against Aspergillus niger MTCC 281 at 100 ug/ml after 48 hrs by disc diffusion method; details: MTCC 281, 48 h, read-out: DIZ; summary of the method: as §2
Escherichia coli [24] = test: Antimicrobial activity against Escherichia coli MTCC 724 after 24 hrs by microdilution method; details: MTCC 724, 24 h; summary of the method: as §1

SMILES | MBC (Bacillus cereus [1]) | MIC (Bacillus cereus [1]) | zone of inhibition at 50 µg/mL (Fusarium verticillioides [2]) | zone of inhibition at 100 µg/mL (Klebsiella pneumoniae [3]) | zone of inhibition at 100 µg/mL (Staphylococcus aureus [4]) | zone of inhibition at 50 µg/mL (Bacillus cereus [5]) | zone of inhibition at 50 µg/mL (Klebsiella pneumoniae [6]) | MFC (Aspergillus niger [7]) | MIC (Aspergillus niger [7]) | zone of inhibition at 100 µg/mL (Fusarium oxysporum [8]) | zone of inhibition at 50 µg/mL (Aspergillus flavus [9]) | zone of inhibition at 100 µg/mL (Aspergillus flavus [10]) | zone of inhibition at 50 µg/mL (Escherichia coli [11]) | MFC (Aspergillus flavus [12]) | MIC (Aspergillus flavus [12]) | zone of inhibition at 100 µg/mL (Bacillus cereus [13]) | MBC (Klebsiella pneumoniae [14]) | MIC (Klebsiella pneumoniae [14]) | MBC (Staphylococcus aureus [15]) | MIC (Staphylococcus aureus [15]) | also measured
Cc1c(-c2nnc(-c3ccc([N+](=O)[O-])cc3)o2)c(-c2ccc([N+](=O)[O-])cc2)nn1-c1ccccc1 | 160 µg/mL (≈ 342 µM) | 20 µg/mL (≈ 42.7 µM) | 8 mm | 16 mm | 20 mm | 14 mm | 8 mm | 275 µg/mL (≈ 587 µM) | 45 µg/mL (≈ 96.1 µM) | 16 mm | 8 mm | 11 mm | 12 mm | 275 µg/mL (≈ 587 µM) | 40 µg/mL (≈ 85.4 µM) | 22 mm | 170 µg/mL (≈ 363 µM) | 25 µg/mL (≈ 53.4 µM) | 155 µg/mL (≈ 331 µM) | 20 µg/mL (≈ 42.7 µM) | MFC (Fusarium oxysporum [16]): 280 µg/mL (≈ 598 µM); MIC (Fusarium oxysporum [16]): 50 µg/mL (≈ 107 µM); zone of inhibition at 50 µg/mL (Aspergillus niger [17]): 6 mm; MFC (Fusarium verticillioides [18]): 290 µg/mL (≈ 619 µM); MIC (Fusarium verticillioides [18]): 55 µg/mL (≈ 117 µM); zone of inhibition at 100 µg/mL (Fusarium verticillioides [19]): 18 mm; zone of inhibition at 50 µg/mL (Fusarium oxysporum [20]): 8 mm; zone of inhibition at 100 µg/mL (Escherichia coli [21]): 22 mm; zone of inhibition at 50 µg/mL (Staphylococcus aureus [22]): 12 mm; zone of inhibition at 100 µg/mL (Aspergillus niger [23]): 14 mm; MBC (Escherichia coli [24]): 175 µg/mL (≈ 374 µM); MIC (Escherichia coli [24]): 25 µg/mL (≈ 53.4 µM)
COc1ccc(-c2nnc(-c3c(-c4ccccc4)nn(-c4ccccc4)c3C)o2)cc1 | 220 µg/mL (≈ 539 µM) | 35 µg/mL (≈ 85.7 µM) | 9 mm | 11 mm | 12 mm | 5 mm | 9 mm | 275 µg/mL (≈ 673 µM) | 45 µg/mL (≈ 110 µM) | 12 mm | 8 mm | 14 mm | 8 mm | 270 µg/mL (≈ 661 µM) | 45 µg/mL (≈ 110 µM) | 12 mm | 240 µg/mL (≈ 588 µM) | 45 µg/mL (≈ 110 µM) | 225 µg/mL (≈ 551 µM) | 35 µg/mL (≈ 85.7 µM) | MFC (Fusarium oxysporum [16]): 280 µg/mL (≈ 685 µM); MIC (Fusarium oxysporum [16]): 50 µg/mL (≈ 122 µM); zone of inhibition at 50 µg/mL (Aspergillus niger [17]): 6 mm; MFC (Fusarium verticillioides [18]): 290 µg/mL (≈ 710 µM); MIC (Fusarium verticillioides [18]): 50 µg/mL (≈ 122 µM); zone of inhibition at 100 µg/mL (Fusarium verticillioides [19]): 11 mm; zone of inhibition at 50 µg/mL (Fusarium oxysporum [20]): 8 mm; zone of inhibition at 100 µg/mL (Escherichia coli [21]): 12 mm; zone of inhibition at 50 µg/mL (Staphylococcus aureus [22]): 6 mm; zone of inhibition at 100 µg/mL (Aspergillus niger [23]): 12 mm; MBC (Escherichia coli [24]): 235 µg/mL (≈ 575 µM); MIC (Escherichia coli [24]): 45 µg/mL (≈ 110 µM)
COc1ccc(-c2nn(-c3ccccc3)c(C)c2-c2nnc(-c3ccccc3)o2)cc1OC | 230 µg/mL (≈ 525 µM) | 35 µg/mL (≈ 79.8 µM) | 6 mm | 9 mm | 13 mm | 8 mm | 6 mm | 275 µg/mL (≈ 627 µM) | 40 µg/mL (≈ 91.2 µM) | 24 mm | 5 mm | 8 mm | 14 mm | 275 µg/mL (≈ 627 µM) | 45 µg/mL (≈ 103 µM) | 16 mm | 250 µg/mL (≈ 570 µM) | 35 µg/mL (≈ 79.8 µM) | 235 µg/mL (≈ 536 µM) | 40 µg/mL (≈ 91.2 µM) | MFC (Fusarium oxysporum [16]): 220 µg/mL (≈ 502 µM); MIC (Fusarium oxysporum [16]): 25 µg/mL (≈ 57 µM); zone of inhibition at 50 µg/mL (Aspergillus niger [17]): 3 mm; MFC (Fusarium verticillioides [18]): 290 µg/mL (≈ 661 µM); MIC (Fusarium verticillioides [18]): 55 µg/mL (≈ 125 µM); zone of inhibition at 100 µg/mL (Fusarium verticillioides [19]): 8 mm; zone of inhibition at 50 µg/mL (Fusarium oxysporum [20]): 15 mm; zone of inhibition at 100 µg/mL (Escherichia coli [21]): 20 mm; zone of inhibition at 50 µg/mL (Staphylococcus aureus [22]): 6 mm; zone of inhibition at 100 µg/mL (Aspergillus niger [23]): 11 mm; MBC (Escherichia coli [24]): 220 µg/mL (≈ 502 µM); MIC (Escherichia coli [24]): 35 µg/mL (≈ 79.8 µM)
